Reference: article PMC7719619 (Angewandte Chemie (International ed. in English), 2020)
≈ marks a conversion by molar mass, not a printed value. Square brackets hold non-standard residues; d marks the D form. Peptide text beside a SMILES is read from it. Gly(N-CH2-oxan-4-yl) = O=C(O)CNCC1CCOCC1; NCyclohexylmethylGly = O=C(O)CNCC1CCCCC1; NMeL = CN[C@@H](CC(C)C)C(=O)O; NMeA = CN[CH](C)C(=O)O; NEtG = CCNCC(=O)O

Columns and labels:
physchem = type: physicochemical
oral bioavailability = type: in vivo; settings: mouse; for bioavailability: in vivo, po, Oral bioavailability, No inhib., no inhibitors, mean (two individual values)
Outline: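 Oral dosing in mice with no pretreatment by CYP or P-gp inhibitor. Oral bioavailability (F) reported as the mean of two independent experiments, with the individual values also given.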

[1] = type: in vitro ADME; settings: serum
[2] = type: in vitro ADME; settings: microsomes
MDCK permeability = type: in vitro ADME; settings: dog
P-gp = P-gp (Homo sapiens, UniProt P08183); assay: P-gp efflux ratio; type: in vitro ADME; settings: not told
P-gp, sequence (P08183 whole entry): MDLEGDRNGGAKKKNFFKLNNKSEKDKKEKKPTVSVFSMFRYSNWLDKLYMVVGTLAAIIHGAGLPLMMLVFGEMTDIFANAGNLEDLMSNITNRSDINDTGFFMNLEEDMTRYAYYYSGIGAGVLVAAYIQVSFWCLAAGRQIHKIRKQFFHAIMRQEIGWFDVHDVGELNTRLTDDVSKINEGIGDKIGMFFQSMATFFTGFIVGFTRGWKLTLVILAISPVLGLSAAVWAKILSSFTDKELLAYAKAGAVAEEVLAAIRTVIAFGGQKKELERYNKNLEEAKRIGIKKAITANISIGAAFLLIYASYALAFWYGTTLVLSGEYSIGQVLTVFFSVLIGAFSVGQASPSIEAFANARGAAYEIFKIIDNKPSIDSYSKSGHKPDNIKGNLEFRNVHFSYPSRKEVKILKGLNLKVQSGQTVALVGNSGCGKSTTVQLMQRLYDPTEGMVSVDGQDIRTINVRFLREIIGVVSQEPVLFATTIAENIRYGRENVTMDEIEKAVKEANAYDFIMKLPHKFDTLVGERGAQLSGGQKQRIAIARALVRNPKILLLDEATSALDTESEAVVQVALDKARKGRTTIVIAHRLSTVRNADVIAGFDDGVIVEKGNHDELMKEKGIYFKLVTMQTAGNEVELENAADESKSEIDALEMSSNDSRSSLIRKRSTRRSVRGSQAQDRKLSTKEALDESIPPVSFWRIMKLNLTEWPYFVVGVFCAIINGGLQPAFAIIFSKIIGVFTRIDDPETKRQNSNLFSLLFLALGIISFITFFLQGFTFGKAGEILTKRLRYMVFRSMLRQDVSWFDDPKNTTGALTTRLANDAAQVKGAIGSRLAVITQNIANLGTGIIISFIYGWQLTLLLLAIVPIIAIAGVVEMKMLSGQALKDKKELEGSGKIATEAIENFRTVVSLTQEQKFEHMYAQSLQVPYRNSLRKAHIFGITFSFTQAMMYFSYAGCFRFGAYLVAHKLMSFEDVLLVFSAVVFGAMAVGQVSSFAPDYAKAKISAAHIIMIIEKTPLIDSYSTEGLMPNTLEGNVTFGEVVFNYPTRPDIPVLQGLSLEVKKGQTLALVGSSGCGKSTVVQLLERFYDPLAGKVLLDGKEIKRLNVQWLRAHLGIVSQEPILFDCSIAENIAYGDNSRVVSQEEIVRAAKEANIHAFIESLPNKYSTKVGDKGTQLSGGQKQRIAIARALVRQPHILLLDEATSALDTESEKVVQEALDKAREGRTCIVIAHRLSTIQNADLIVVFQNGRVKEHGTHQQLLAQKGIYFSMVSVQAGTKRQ

[3] = pH 6.8, aqueous solubility at pH 6.8

solubility (physchem; pH 1.2, aq. sol. pH 1.2) | aq. sol. pH 6.8 (physchem) | oral BA (F) (oral bioavailability; 3 mg/kg, no CYP or P-gp inhibition) | bioavailability (oral bioavailability) | fraction unbound [1] | microsomal stability [2] | Papp (MDCK permeability) | efflux ratio (P-gp) | solubility (physchem; pH 6.8, aq. sol. pH 6.8) | solubility (physchem; [3]) | aq. sol. pH 1.2 (physchem; pH 1.2) | Structure (SMILES)
1800 µg/mL (≈ 1770 µM) | 1900 μg/mL | 1% | 1% | 0.31 | 64% | 0.4 ×10⁻⁶ cm/s | 6.4 | – | – | – | CCN1CC(=O)NC(CC(C)C)C(=O)N(C)C(C)C(=O)NC(CC(C)C)C(=O)N2CCCC2C(=O)N(CC2CCOCC2)CC(=O)NC(CC(C)C)C(=O)N(C)C(C)C(=O)NC(C)C(=O)N2CCCC2C1=O (stereo not drawn) [A03] (cyclo([NEtG]L[NMeA]LP[Gly(N-CH2-oxan-4-yl)]L[NMeA]AP); configuration not given here)
2.5 µg/mL (≈ 2.29 µM) | – | – | 5% | < 0.002 | 33% | 24.7 ×10⁻⁶ cm/s | 8.5 | 6.8 µg/mL (≈ 6.24 µM) | 7 µg/mL (≈ 6.43 µM) | – | CCN1CC(=O)NC(CC(C)C)C(=O)N(C)C(C)C(=O)NC(CC(C)C)C(=O)N2CCCC2C(=O)N(CC2CCCCC2)CC(=O)NC(CC(C)C)C(=O)N(C)C(C)C(=O)NC(Cc2ccccc2)C(=O)N2CCCC2C1=O (stereo not drawn) [A08] (cyclo([NEtG]L[NMeA]LP[NCyclohexylmethylGly]L[NMeA]FP); configuration not given here)
– | 210 μg/mL | – | – | – | 53% | – | – | – | 210 µg/mL (≈ 193 µM) | 210 μg/mL | CCN1CC(=O)N[C@@H](CC(C)C)C(=O)N2CCC[C@@H]2C(=O)N(C)[C@@H](CC(C)C)C(=O)N[C@@H](C)C(=O)N(CC2CCCCC2)CC(=O)N[C@@H](Cc2ccccc2)C(=O)N2CCC[C@@H]2C(=O)N(C)[C@@H](CC(C)C)C(=O)N[C@@H](C)C1=O [B08] (cyclo([NEtG]L[dP][NMeL]A[NCyclohexylmethylGly]F[dP][NMeL]A))

The next lines start with the molecule.

Structure (SMILES) | solubility (physchem; pH 1.2, aq. sol. pH 1.2) | aq. sol. pH 6.8 (physchem) | oral BA (F) (oral bioavailability; 3 mg/kg, no CYP or P-gp inhibition) | bioavailability (oral bioavailability) | fraction unbound [1] | microsomal stability [2] | Papp (MDCK permeability) | efflux ratio (P-gp) | solubility (physchem; pH 6.8, aq. sol. pH 6.8) | solubility (physchem; [3]) | aq. sol. pH 1.2 (physchem; pH 1.2)
CCN1CC(=O)N[C@@H](CC(C)C)C(=O)N(C)[C@@H](C)C(=O)N[C@@H](CC(C)C)C(=O)N2CCC[C@@H]2C(=O)N(CC2CCOCC2)CC(=O)N[C@@H](CC(C)C)C(=O)N(C)[C@@H](C)C(=O)N[C@@H](Cc2ccccc2)C(=O)N2CCC[C@@H]2C1=O [A09] (cyclo([NEtG]L[NMeA]L[dP][Gly(N-CH2-oxan-4-yl)]L[NMeA]F[dP])) | 590 µg/mL (≈ 541 µM) | 640 μg/mL | – | 2% | 0.02 | 67% | – | 46.9 | – | – | –
CCN1CC(=O)N[C@@H](CC(C)C)C(=O)N2CCC[C@@H]2C(=O)N(C)[C@@H](CC(C)C)C(=O)N[C@@H](C)C(=O)N(CC2CCOCC2)CC(=O)N[C@@H](Cc2ccccc2)C(=O)N2CCC[C@@H]2C(=O)N(C)[C@@H](CC(C)C)C(=O)N[C@@H](C)C1=O [B09] (cyclo(A[NEtG]L[dP][NMeL]A[Gly(N-CH2-oxan-4-yl)]F[dP][NMeL])) | 2100 µg/mL (≈ 1920 µM) | 2200 μg/mL | – | 1% | – | 90% | – | – | – | – | –
